High-throughput results: PubChem, several laboratories
Most compounds without a hit are left out; they make up all but 3.5% or so of the library.
BB579 growth dn – yeast BB579 growth reduction in restrictive medium | S. cerevisiae BB579 growth, OD615, 48 h | AID 804 | 140,000 tested, 0.51% active | inhibition, % at 10 µM;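 active = inhibition above a set limit, 3 SD over the mean compound inhibition, cut at about 44% in these data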
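Assay system: S. cerevisiae DeaD strain BB579 yeast. Medium: CSMM-D restrictive synthetic medium containing dextrose (glucose). Times: 4 h cell preincubation, 48 h compound exposure, 30 °C humidified. Signal: OD615 turbidity measurement. Benchmarks: positive control amphotericin B 10 µg/mL.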
MT stabilizer – stabilizes microtubules in HeLa cells. HeLa tubulin immunostaining HCS, 24 h; share of cells brighter than vehicle mean+2SD. % tubulin-high responders, % at 10 µM. 200,000 tested, 0.83% active. AID 2205;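 active = plate Z-score above 3 for both tubulin-high and condensed-nucleus cell shares, with cell loss under 80%, at 10 µM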;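 also: anti alpha tubulin signal scored within the nucleus-defined area of each cell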
b-catenin transl – modulators of beta-catenin nuclear translocation; nuclear translocation activity, % at 5 µM; 190,000 tested, 0.3% active; HeLa beta-catenin nuclear translocation, immunofluorescence imaging;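 active = nuclear translocation activity above 50% at 5 µM, with a well cell count of 50 or more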;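 also: per-cell ratio of nuclear to cytoplasmic median beta-catenin stain intensity; plate controls were DMSO negative control for no effect and GSK-3 inhibitor IX positive control for full effect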
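Test system: human HeLa cell line; Doses: 5 µM primary, 0.02–20 µM confirmation; Incubation: 24 h compound exposure, 37°C; Detection: beta-catenin immunofluorescence imaging with DAPI; Read-out: beta-catenin nuclear/cytoplasmic ratio, % activation.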
RAM inhibit – yeast RAM network inhibition; S. cerevisiae dse1pr::URA3 reporter, 5-FOA growth OD615, 2 d; analog-sensitive cbk1-as2 kinase mutant strain; inhibition, % at 50 µM; AID 868; 190,000 tested, 1.8% active;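 active = inhibition above a set limit, 3 SD over mean compound inhibition, cut at about 8.4% in these data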;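 also: 0% = DMSO-only wells with no growth and 100% = 10 µM 1-NA-PP1 full growth; inhibition rescues growth on 5-FOA so higher OD means more RAM inhibition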
Yeast lifespan up – extends the lifespan of yeast. 130,000 tested, 0.68% active. AID 775. inhibition of the nicotinamide effect, % at 10 µM. S. cerevisiae growth with nicotinamide, OD615; deaD strain in restrictive glucose medium;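 active = inhibition above a set limit, placed 3 SD over the median of all compounds, cut at about 26% in these data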;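 also: 0% = nicotinamide-treated wells and 100% = cells grown without nicotinamide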
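Buffer or medium: CSMM-D glucose medium, restrictive; test system: modified budding yeast, DeaD strain; compound: single dose 10 µM compound, 0.25% DMSO; schedule: culture preincubation 4 h, compound exposure 48 h, both 30 °C; detection: optical density (absorbance) at 615 nm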
Efa HMGR inh – E. faecalis class II HMG-CoA reductase inhibition; inhibition, % at 10 µM; 190,000 tested, 0.41% active; purified E. faecalis HMGR, NADPH absorbance 340 nm kinetic;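 active = inhibition above a set limit, the median over all tested compounds plus 3 SD, cut at about 9.5% in these data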;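 also: enzyme runs in reverse so mevalonate oxidation gives rising NADPH absorbance; 0% = complete reaction with DMSO and 100% = background rate lacking mevalonate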
The depositor's hits bear a star; nt = no result given.

SMILES	BB579 growth dn	MT stabilizer	b-catenin transl	RAM inhibit	Yeast lifespan up	Efa HMGR inh
COc1ccc(-c2nn3c(-c4cccc(C)c4)nnc3s2)cc1OC	nt	32.7*	nt	nt	nt	nt
COC(=O)c1sccc1NC(=O)Cn1nnc(-c2ccccc2C)n1	nt	1.5	1.0	7.3	nt	-6.6
COc1ccc(OC)c(NC(=O)COC(=O)/C=C/c2ccccc2Cl)c1	-46.5	5.5	2.2	10.3*	-0.1	1.0
Cc1ccc(C(=O)N/C(=C\c2cccc([N+](=O)[O-])c2)C(=O)OCN2C(=O)c3ccccc3C2=O)cc1	-21.7	3.5	-0.4	1.9	-0.6	-1.1
COc1c(C)cc(C(=O)C2CCCN(C(=O)CCc3scnc3C)C2)cc1C (stereo not drawn)	nt	4.1	1.0	0.8	nt	-1.6
CN1C(=O)C(O)(c2nnc(-c3ccccc3)o2)c2ccccc21 (stereo not drawn)	nt	1.6	-3.6	0.6	nt	-1.2
N#Cc1cc2c(nc1S(=O)(=O)Cc1ccccc1)CCCC2	nt	5.7	-1.4	-0.6	nt	1.7
CC(C)OCCCNC(=O)c1ccncc1	-41.3	2.2	-5.8	2.3	-5.3	-5.1
N#CC1=C(N)NC(SCC(=O)c2ccccc2)=C(C#N)C12CCCC2	-28.5	2.8	3.3	10.5*	2.3	-3.9
COc1ccc(Br)cc1/C=C\C(=O)NCc1cccnc1	nt	2.5	-1.5	1.6	nt	0.6
Cc1c(NS(=O)(=O)c2ccc3c(c2)Cc2ccccc2-3)c(=O)n(-c2ccccc2)n1C	nt	4.0	-0.1	-0.1	nt	13.6*
COc1ccc(S(N)(=O)=O)cc1C(=O)NCCCN1CCN(c2ccc(C)cc2)CC1	-22.4	2.8	-2.5	-0.3	58.2*	-3.5
CCOc1ccc(S(=O)(=O)N(C(=O)c2ccco2)c2cc3sc(=O)oc3c3ccccc23)cc1	-41.3	19.1*	0.4	5.4	3.5	6.2
CCO[C@H]1OC(C(=O)Nc2ccccc2)=C[C@@H](C)[C@@H]1CCCO	nt	2.4	-3.0	0.4	nt	0.0
COc1ccc(-n2c(SCC(=O)NC3CCCCC3)nc3ccsc3c2=O)cc1	-35.0	2.1	-1.8	9.1*	1.1	-2.3
O=C(c1ccc(Cl)c(S(=O)(=O)NCc2ccco2)c1)N1CCN(c2ccccc2F)CC1	-41.0	41.2*	nt	-0.3	-3.7	-3.1
C/C(=N/NC(N)=S)c1ccc(Br)s1	nt	2.1	2.9	-0.2	nt	-2.5
COc1ccc(-c2nc(NC(=O)c3ccc(OCC(=O)N4CCOCC4)c(OC)c3)sc2C)cc1	-13.8	2.5	-0.1	9.0*	-0.7	-0.4
COc1cc(/C=C2/SC(=O)N(Cc3ccccc3Cl)C2=O)ccc1OCc1ccncc1	-42.6	5.8	-1.0	7.6	-22.2	-5.3
COc1ccc(C(=O)c2cc(C(C)=O)c(Nc3ccccc3)s2)cc1	-45.2	3.1	6.6	9.1*	-3.9	-1.1
Cc1ccc(NC(=O)Cn2nnc(-c3ccccc3NC(=O)c3cccs3)n2)cc1	-51.0	21.0*	58.1*	8.4*	-1.3	-1.6
CC(C)COC(=O)Nc1nnc(SCCOc2ccccc2)s1	-21.1	1.7	1.1	5.1	-15.0	13.3*
CCCCCCNC(=O)c1c(O)c2cccc3c2n(c1=O)CCC3	-54.6	6.9	-1.7	0.8	23.9	-8.3
COc1ccc(/C=C/C(=O)c2ccccc2)cc1COc1ccccc1F	-35.3	1.6	nt	10.0*	2.2	-8.3
COc1ccc(Nc2nc(S(=O)(=O)c3ccc(C)cc3)c(Cl)s2)cc1	-9.5	4.9	2.1	5.8	-0.9	-11.2
SMILES	BB579 growth dn	MT stabilizer	b-catenin transl	RAM inhibit	Yeast lifespan up	Efa HMGR inh
O=C(O)CC(NNC(=O)c1ccccc1)C(=O)Nc1cccc([N+](=O)[O-])c1 (stereo not drawn)	nt	nt	-1.2	nt	nt	nt
CC(Cc1ccsc1)NC(=O)CCc1nnc(CCc2ccccc2)o1 (stereo not drawn)	nt	4.0	1.9	2.8	nt	1.3
CCOc1cc(N2CCOCC2)c(OCC)cc1NC(=O)c1ccc(OC)cc1	nt	1.7	2.5	2.5	nt	-0.6
O=C(COC(=O)CNC(=O)c1ccc(Cl)cc1)Nc1cccc(S(=O)(=O)N2CCCC2)c1	nt	nt	1.5	nt	nt	nt
NC(=O)c1cc(C(=O)c2ccc(Cl)cc2Cl)c[nH]1	nt	5.1	-3.1	-0.7	nt	-0.8
FC(F)Oc1ccc(NC(=S)N2CCc3ccccc32)cc1	nt	3.3	0.3	1.4	nt	-3.8
CC/C(=N\OC(=O)c1ccc(OC(C)C)cc1)c1ccc(C)cc1	-53.0	2.0	-11.7	4.0	-10.2	-7.1
CN(c1cccc(NC(=O)COc2ccc(Cl)cc2Cl)c1)S(C)(=O)=O	-22.6	3.5	-2.1	8.8*	nt	-4.9
COc1ccc(C)cc1NC(=O)CSc1nnc(COc2ccc(Cl)cc2)n1Cc1ccco1	-28.5	6.7	0.3	9.7*	-8.7	1.1
O=S(=O)(NCc1cn2ccccc2n1)c1ccccc1F	nt	nt	-0.4	nt	nt	nt
CC(=O)Nc1ccc(-c2csc(NC(C)c3ccccc3)n2)cc1 (stereo not drawn)	nt	5.6	0.3	2.0	nt	-3.7
Cc1ccc2cc3c(N)c(C(=O)Nc4c(C)[nH]c(=O)[nH]c4=O)sc3nc2c1	-21.8	4.3	0.6	9.5*	2.4	-2.7
COc1ccc(-n2nnnc2/C=C\Nc2ccccc2C(=O)c2ccccc2)cc1	-18.5	21.0*	61.6*	0.9	-14.1	1.5
CN1C(=O)c2cccc3c(Cl)ccc(c23)C1=O	60.9*	3.2	nt	0.3	-8.6	-6.9
Cc1ccc(-c2nn(-c3ccccc3)cc2C(=O)Nc2ccc(C(=O)O)cc2)cc1	nt	4.9	-1.7	9.6*	nt	0.9
CC(C)c1noc2ncc(C(=O)c3cc(Cl)cc(Cl)c3O)cc12	-22.1	1.9	2.7	-0.1	64.3*	-3.2
N#Cc1cc2c(=O)n3ccccc3nc2n(-c2ccccc2Cl)c1=O	nt	2.0	-0.4	1.6	nt	-6.6
CCOC(=O)c1c(-c2ccc(C)o2)csc1NC(=O)CSc1nnnn1-c1ccccc1	-56.8	1.7	-3.9	8.6*	2.7	0.6
Cc1nc2c(-c3ccccc3)c(C)nn2c(SCC(N)=O)c1Cc1ccccc1	nt	nt	0.7	nt	nt	nt
COc1ccc(CN(CC2CCC(C(=O)O)CC2)C(=S)Nc2ccc(C)c(Cl)c2)cc1 (stereo not drawn)	nt	2.9	0.4	2.0	nt	0.0
COc1ccc(CC(=O)NCc2cccs2)cc1	-28.6	42.8*	53.9*	0.6	-11.5	-0.2
Cc1cc(C)nc(SCc2cc(=O)c(OC(=O)c3ccc(Br)o3)co2)n1	-41.5	2.6	2.0	-0.9	48.9*	-0.5
COc1ccc2[nH]c3c(NCc4ccco4)ncnc3c2c1	-38.9	27.0*	6.1	-1.2	-26.1	-3.4
COc1ccccc1-c1cc(C(F)(F)F)nc(S(C)(=O)=O)n1	-1.2	2.5	nt	3.3	37.6	-3.8
CCCCCSc1nc(O)cc(=O)[nH]1	-18.9	3.1	nt	0.9	58.1*	-0.8
O=c1c2ccccc2sn1-c1cc(S(=O)(=O)N2CCOCC2)ccc1N1CCOCC1	-45.9	7.2	-1.8	9.2*	-2.4	-1.2
COc1ccccc1NC(=O)Cc1noc(CSc2cccc[n+]2[O-])n1	95.0*	2.6	0.3	2.3	-14.8	-1.3
